Source: paper PMC3806897 (ACS chemical biology, 2013)
Each block holds one compound with its values, some of them ahead of it.

Tests used:
[1] = test system: MAGL; test: In vitro click chemistry; type: biochemical, mouse; settings: CC-ABPP with Rh-N3, 30 min, 37 °C
Procedure, shortened: (§1)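 Brain membrane proteome from naïve mice (1.0 mg/mL) was treated with varying concentrations of alkyne carbamate probe for 30 min at 37 °C. A premixed click mixture was added immediately: CuSO4 (50 mM stock), TBTA (1.7 mM stock), freshly prepared TCEP (50 mM stock) and Rh-N3 (1.25 mM stock). Reactions ran 1 h at room temperature, were diluted with SDS loading buffer, and were read by SDS-PAGE in-gel fluorescence.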

[2] = test system: brain serine hydrolases; test: In vivo competitive ABPP of brain proteomes, off-target profile; parameters: species or system mouse; settings: oral, 1-40 mg•kg^–1, 4 h
Procedure, shortened: (§2)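 C57Bl/6J mice received test compound by oral gavage in PEG300 (1.0–40 mg•kg-1). At 4 h they were anesthetized with isoflurane, killed by cervical dislocation, and tissues were flash-frozen. Brain membrane proteomes were labeled with FP-Rh for 30 min at room temperature, quenched in reducing SDS loading buffer, separated on 10% SDS-PAGE and scanned for in-gel fluorescence.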

[3] = biological target: T1, MAGL (Mus musculus, UniProt O35678); test: In vivo competitive ABPP of liver proteomes; settings: oral, 1-40 mg•kg^–1, 4 h
T1 sequence (O35678 1-303): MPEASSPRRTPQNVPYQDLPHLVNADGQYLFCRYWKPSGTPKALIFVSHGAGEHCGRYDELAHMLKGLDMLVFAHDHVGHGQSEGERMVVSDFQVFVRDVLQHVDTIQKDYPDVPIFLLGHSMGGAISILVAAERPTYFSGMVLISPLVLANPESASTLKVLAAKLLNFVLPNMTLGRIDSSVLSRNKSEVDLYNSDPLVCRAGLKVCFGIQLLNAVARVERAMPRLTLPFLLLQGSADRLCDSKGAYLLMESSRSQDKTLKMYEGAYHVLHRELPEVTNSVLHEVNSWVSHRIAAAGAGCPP
Procedure, shortened: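 Mice were gavaged orally with test compound in PEG300 (1.0–40 mg•kg-1). After 4 h, animals were killed under isoflurane and livers flash-frozen. Liver membrane proteomes were labeled with FP-Rh for 30 min at room temperature, quenched with reducing SDS loading buffer, resolved on 10% SDS-PAGE and read by in-gel fluorescence scanning.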

[4] = test system: mouse brain proteome; test: In vivo CC-ABPP of brain proteomes, off-target labeling; settings: entire tested dose range 1-40 mg•kg^–1 p.o.
[5] = test system: MAGL; test: In vivo competitive ABPP of brain proteomes from treated mice; parameters: species or system mouse
Procedure, shortened: as §2

[6] = test system: mouse brain proteome; test: In vitro CC-ABPP, background proteome reactivity; type: biochemical
Procedure, shortened: as §1

[7] = biological target: T2, FAAH (Mus musculus, UniProt O08914); test: In vivo competitive ABPP of brain proteomes from treated mice; settings: oral, 4 h
T2 sequence (O08914 1-579): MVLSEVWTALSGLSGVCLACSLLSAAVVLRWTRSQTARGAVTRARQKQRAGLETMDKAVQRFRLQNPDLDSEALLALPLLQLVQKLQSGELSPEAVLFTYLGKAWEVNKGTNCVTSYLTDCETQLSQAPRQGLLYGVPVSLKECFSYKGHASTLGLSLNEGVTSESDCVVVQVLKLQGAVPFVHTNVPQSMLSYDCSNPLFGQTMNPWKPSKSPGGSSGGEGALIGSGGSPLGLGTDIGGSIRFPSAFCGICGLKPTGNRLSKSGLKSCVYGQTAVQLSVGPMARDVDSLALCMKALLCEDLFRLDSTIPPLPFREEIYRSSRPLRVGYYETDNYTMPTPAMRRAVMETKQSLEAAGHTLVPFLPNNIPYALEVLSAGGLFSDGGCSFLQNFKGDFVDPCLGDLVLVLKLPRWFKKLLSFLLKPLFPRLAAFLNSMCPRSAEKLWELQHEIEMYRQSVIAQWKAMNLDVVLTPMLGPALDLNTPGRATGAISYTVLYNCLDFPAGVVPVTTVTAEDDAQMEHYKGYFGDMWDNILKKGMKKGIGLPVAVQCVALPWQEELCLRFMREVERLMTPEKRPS
Procedure, shortened: as §2

[8] = biological target: T2, FAAH; test: In vitro CC-ABPP of mouse brain proteomes; type: biochemical
Procedure, shortened: as §1

[9] = test system: carboxylesterases (CESs); test: In vivo CC-ABPP of liver proteomes; parameters: species or system mouse; settings: oral, 1-40 mg•kg^–1, 4 h
Procedure, shortened: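 Mice received oral alkyne carbamate probe in PEG300 (1–40 mg•kg-1) for 4 h before livers were harvested and flash-frozen. Liver membrane proteome, with the soluble fraction removed, was diluted to 1.0 mg/mL. It was clicked to Rh-N3 with premixed CuSO4, TBTA and fresh TCEP for 1 h at room temperature, then diluted in SDS loading buffer and resolved by SDS-PAGE for in-gel fluorescence.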

[10] = biological target: T2, FAAH; test: In vitro competitive ABPP with FP-Rh in mouse brain proteome; type: biochemical; settings: 30 min, 37 °C
Procedure, shortened: (§3)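 Mouse brain membrane proteome (1.0 mg/mL) was preincubated with DMSO or test compound (1–100,000 nM) for 30 min at 37 °C. FP-Rh (50 μM stock in DMSO) was added for another 30 min at room temperature, and reactions were quenched with SDS loading buffer. After SDS-PAGE, MAGL, ABHD6 and FAAH activities were quantified from in-gel fluorescent band intensities, from which IC50 values were calculated.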

[11] = test system: other brain serine hydrolases; test: In vitro competitive ABPP with FP-Rh, off-target profile; type: biochemical, mouse
Procedure, shortened: as §3

[12] = biological target: T1, MAGL; test: In vitro competitive ABPP with FP-Rh in mouse brain proteome; type: biochemical; settings: JW842 vs JW843, JW651 vs JW814; MJN110 vs all carbamates
Procedure, shortened: as §3

[13] = biological target: T3, ABHD6 (Mus musculus, UniProt Q8R2Y0); test: as above; type: biochemical; settings: for relative ABHD6 inhibitory potency: JW842 vs JW843, JW651 vs JW814, MJN110 vs all carbamates
T3 sequence (Q8R2Y0 1-336): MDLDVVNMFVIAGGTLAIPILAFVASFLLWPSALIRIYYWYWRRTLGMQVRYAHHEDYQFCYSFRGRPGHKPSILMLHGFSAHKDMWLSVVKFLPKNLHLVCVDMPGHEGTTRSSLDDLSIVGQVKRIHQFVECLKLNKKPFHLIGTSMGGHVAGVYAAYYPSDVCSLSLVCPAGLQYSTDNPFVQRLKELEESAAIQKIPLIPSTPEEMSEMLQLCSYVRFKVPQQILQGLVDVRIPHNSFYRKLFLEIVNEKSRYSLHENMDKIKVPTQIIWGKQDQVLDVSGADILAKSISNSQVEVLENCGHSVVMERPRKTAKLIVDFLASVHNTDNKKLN
Procedure, shortened: as §3

[14] = biological target: T3, ABHD6; test: In vivo competitive ABPP of brain proteomes from treated mice; settings: 40 mg•kg^-1 p.o., 4 h
Procedure, shortened: as §2

[15] = test system: brain lipid levels (2-AG, AA, AEA); test: Brain lipid levels in treated mice; type: in vivo, mouse; settings: JW651-treated mice, p.o., 4 h
Procedure, shortened: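 C57Bl/6J mice were dosed by oral gavage in PEG300 (1.0–40 mg•kg-1). After 4 h they were anesthetized with isoflurane and killed by cervical dislocation. Brains were harvested and flash-frozen in liquid N2. Lipids were measured by LC/MS against commercial standards.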

dose producing strong inhibition of FAAH in brain [7]: ≥ 10 mg•kg^–1
cross-reactivity with FAAH [8]: some cross-reactivity
change in inhibitory activity against FAAH on exchange of chloro for alkyne [10]: slight increase
Structure (SMILES): C#Cc1ccc(C(c2ccc(Cl)cc2)N2CCN(C(=O)Oc3ccc([N+](=O)[O-])cc3)CC2)cc1 (stereo not shown) [JW842yne]
CES labeling in liver [9]: strongest CES labeling profile
relative activity on MAGL in the brain in vivo ([5]; oral, 1-40 mg•kg^–1, 4 h, vs JW651yne and MJN110yne): less active

relative MAGL inhibitory potency [12]: much greater potency
relative ABHD6 inhibitory potency [13]: much greater potency
Structure (SMILES): O=C(Oc1ccc([N+](=O)[O-])cc1)N1CCN(C(c2ccc(Cl)cc2)c2ccc(Cl)cc2)CC1 [JW842]

The next lines start with the compound.

Structure (SMILES): C#Cc1ccc(C(c2ccc(Cl)cc2)N2CCN(C(=O)ON3C(=O)CCC3=O)CC2)cc1 (stereo not shown) [MJN110yne]
lowest probe concentration detecting MAGL reactivity [1]: 10 nM
only detectable off-target activity in brain in vivo [2]: ABHD6
inactivation of MAGL in liver [3]: potent inactivation
broader background proteome labeling in vivo [4]: did not reveal broader background proteome labeling
lowest dose substantially inhibiting MAGL in the brain ([5]; oral, 1-40 mg•kg^–1, 4 h): 5.0 mg•kg^–1
probe concentration at which background proteome reactivity became apparent ([6]; CC-ABPP with Rh-N3, more dramatic at 100 μM): 10 µM
degree of background proteome reactivity ([6]; CC-ABPP, concentrations up to 100 μM): highest degree of background proteome reactivity

Structure (SMILES): O=C(ON1C(=O)CCC1=O)N1CCN(C(c2ccc(Cl)cc2)c2ccc(Cl)cc2)CC1 [MJN110]
other off-targets observed ([11]; below 100 μM): LYPLA1/2 being the only other off-targets
relative MAGL inhibitory potency [12]: highest
relative ABHD6 inhibitory potency [13]: highest

Structure (SMILES): O=C(OC(C(F)(F)F)C(F)(F)F)N1CCN(C(c2ccc(Cl)cc2)c2ccc(Cl)cc2)CC1 [JW651]
cross-reactivity with other brain serine hydrolases off-targets ([11]; up to 10 μM): did not exhibit cross-reactivity
detectable off-targets ([11]; up to 100 μM JW651, membrane fraction of mouse brain proteome): ABHD6 being the only detectable off-target
inhibition of ABHD6 in brain [14]: partial inhibition
brain levels of N-arachidonoylethanolamide (AEA) [15]: unaffected
brain levels of arachidonic acid (AA) [15]: concomitant reductions
elevation of brain levels of 2-AG [15]: 10 fold
blockade of ABHD6 ([13]; at 10 μM): partial blockade
lowest dose giving near complete / complete inhibition of MAGL in brain ([5]; C57Bl/6J mice, oral gavage 1.0 to 40 mg•kg^-1, 4 h): 5 mg/kg
